Shown are actives, neighbours in structure and some others; about 1.4% of the full set was active somewhere.
MOR-DOR inv ag-1: inverse agonist of human OPRM1-OPRD1 heterodimerization. P35372+P41143. cell-based MOR-DOR heterodimer luminescence, inverse agonism. inhibition, % at 9.3 µM. 0.21% of 340,000 active; in the data active = inhibition above about 22%, passing the limit was not always enough
Target sequence (P35372 whole entry, looked up): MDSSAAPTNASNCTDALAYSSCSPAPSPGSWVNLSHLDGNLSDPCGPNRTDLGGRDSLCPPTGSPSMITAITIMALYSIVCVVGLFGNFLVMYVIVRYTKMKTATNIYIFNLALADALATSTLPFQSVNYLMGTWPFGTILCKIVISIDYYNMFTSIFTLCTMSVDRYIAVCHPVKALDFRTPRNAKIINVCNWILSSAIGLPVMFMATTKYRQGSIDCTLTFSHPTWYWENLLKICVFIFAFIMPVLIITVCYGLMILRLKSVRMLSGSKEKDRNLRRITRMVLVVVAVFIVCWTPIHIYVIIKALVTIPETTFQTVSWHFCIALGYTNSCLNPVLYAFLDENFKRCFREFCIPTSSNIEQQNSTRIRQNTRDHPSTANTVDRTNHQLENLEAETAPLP
Target sequence (P41143 whole entry, looked up): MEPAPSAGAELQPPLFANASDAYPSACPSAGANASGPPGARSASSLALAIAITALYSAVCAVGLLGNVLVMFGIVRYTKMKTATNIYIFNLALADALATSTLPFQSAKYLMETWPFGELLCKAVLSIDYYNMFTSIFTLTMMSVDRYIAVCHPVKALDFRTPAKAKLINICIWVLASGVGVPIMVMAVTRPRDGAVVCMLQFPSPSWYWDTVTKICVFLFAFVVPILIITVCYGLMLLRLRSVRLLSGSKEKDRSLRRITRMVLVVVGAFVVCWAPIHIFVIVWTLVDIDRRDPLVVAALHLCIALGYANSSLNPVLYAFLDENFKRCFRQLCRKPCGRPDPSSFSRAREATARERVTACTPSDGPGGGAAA
OPRM1-OPRD1 ag: OPRM1-OPRD1 heterodimerization agonism. P35372+P41143. cells, luminescence. activation, % at 9.3 µM. 0.3% of 340,000 active; in the data active = activation above about 18%
DAGLB inhibitor: diacylglycerol lipase beta (human) inhibition; Q8NCG7; HEK293T DAGLB membrane lysate, EnzChek fluorogenic substrate; inhibition, % at 5.17 µM; 0.059% of 340,000 active; AID 504411; in the data active = inhibition above about 34%
Arrestin-AP2 inh: human beta-arrestin and AP2 interaction inhibition; 0.31% of 340,000 active; inhibition, % at 10 µM; AID 504490; FITC-arrestin peptide / GST-AP2 beads, flow cytometry; AP2 beta2 appendage carries R879A mutation;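 active = inhibition above a set limit, near 3 SD of compounds lacking own fluorescence, cut at about 54% in these data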
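System: GST-AP2 R879A glutathione beads; medium: PBS, Tween 20 0.05%, BSA 0.1%; reagent: fluorescein-tagged arrestin peptide at 50 nM final; schedule: pre-incubation 12 min, peptide binding 1 h, room temperature; detection: flow cytometry, FL1 (488/535 nm); read-out: inhibition as reduced fluorescein signal on beads, percent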
HTR5A inv ctr: counter-screen for OPRM1-OPRD1 inverse agonists: human HTR5A inverse agonism | 0.083% of 340,000 active | inhibition, % at 9.3 µM | P47898 | AID 504634 | HTR5A cell line, luminescence; in the data active = inhibition mostly above about 23%, no sharp cut-off; inactive = mostly below about 18%
HTR5A ag ctr: activates human HTR5A in OPRM1-OPRD1 agonist counter-screen; P47898; HTR5A agonist assay, luminescence, cell-based; activation, % at 9.3 µM; 0.61% of 340,000 active; AID 504692; in the data active = activation mostly above about 9.5%, no sharp cut-off; inactive = mostly below about 7.6%
Arr-AP2 CP1: human beta-arrestin and AP2 interaction inhibition, cherry pick; GST-AP2 beads, FITC arrestin peptide binding, flow cytometry; GST-fused beta2-adaptin appendage, R879A mutant; 2% of 1,300 active; shares compounds with Arrestin-AP2 inh; AID 504908; inhibition, % at 10 µM;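 active = inhibition above a set limit, roughly 3 SD of non-fluorescent compound noise, cut at about 38% in these data; inactive = inhibition at or below that limit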;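 also: loss of bead fluorescence from 50 nM FITC arrestin peptide bound to appendage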
GST GSH counter: GST-GSH bead binding interference, counter-screen; shares compounds with Arrestin-AP2 inh; GST-fluorescein binding to GSH beads, fluorescence; inhibition, % at 10 µM; 2% of 1,300 active; AID 588338;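 active = inhibition above 50%, about 3 SD of the inhibition seen with non-fluorescent compounds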;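 also: fluorescein maleimide labelled GST captured on 4 micron glutathione beads; higher means more loss of bead fluorescence from quenching or blocked binding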
MOR-DOR inv ag-2: inverse agonist of OPRM1-OPRD1 heterodimerization in HTR5A counter-screen. shares compounds with HTR5A inv ctr. U2OS counter-screen cells, complementation luminescence. inhibition, % at 9.3 µM. 190 tested, under 10 active. AID 504912
HTR5A inv conf: confirmation of human HTR5A inverse agonists; 190 tested, under 10 active; shares compounds with HTR5A inv ctr; AID 504916; inhibition, % at 9.3 µM; HTR5A-expressing cells, inverse agonism, luminescence
Hits are given with their value; i = inactive; nt = no result given. Unless noted, no rule for the calls is given here.

SMILES	MOR-DOR inv ag-1	OPRM1-OPRD1 ag	DAGLB inhibitor	Arrestin-AP2 inh	HTR5A inv ctr	HTR5A ag ctr	MOR-DOR inv ag-2	HTR5A inv conf	others
COc1ccc(CN2C(=O)C(Cc3ccccc3)Nc3ncnc(N4CCN(c5ccccc5)CC4)c32)cc1 (stereo unspecified)	i	i	i	i	43.7	i	i	55.3
O=C(Nc1ccccc1Cl)c1ccccc1	i	i	i	i	i	i	nt	nt
Cc1noc(/C=C/c2ccco2)c1S(=O)(=O)N1CCC(C(=O)NCc2ccco2)CC1	i	i	i	i	27	i	i	i
O=C(Nc1ccccc1)C1C2/C=C\CCCCC21 (stereo unspecified)	i	i	i	i	i	i	nt	nt
COc1ccc(CNc2ncnc3sccc23)cc1OC	i	i	i	i	i	i	nt	nt
CC(C)CC1Nc2ncnc(N3CCN(c4ccccn4)CC3)c2N(Cc2ccc(Cl)cc2)C1=O (stereo unspecified)	i	i	i	i	40.2	i	i	i
CN(C)C(CNC(=O)c1ccc(S(=O)(=O)Nc2ccccc2F)cc1)c1ccccc1 (stereo unspecified)	i	i	i	i	i	i	nt	nt
NS(=O)(=O)c1ccc(N=Nc2c[nH]c(=O)c(O)c2)cc1	i	i	i	i	32	i	i	i
COC(=O)c1ccc(CSc2ccccc2NC(=S)Nc2cccc(SC)c2)o1	nt	nt	i	nt	nt	nt	nt	nt
Cc1onc(-c2ccccc2)c1C(=O)Nc1nnc(N2CCCCCC2)s1	i	i	i	i	25	i	i	i
COc1ccc(C(=O)NNC(=O)CCCCC(=O)NNC(=O)c2ccc(OC)cc2)cc1	i	i	i	62	i	i	nt	nt	Arr-AP2 CP1=i;GST GSH counter=i
COC(=O)c1ccccc1-c1c2ccc(=N)cc-2oc2cc(N)ccc12	i	i	i	i	34.8	i	i	i
Cc1ccccc1CNC(=O)CCCn1ncn2c(cc3occc32)c1=O	i	i	i	i	i	i	nt	nt
COc1cccc(NC(=S)N/N=C2/CCCCc3ccccc32)c1	i	i	i	i	35	i	i	i
O=C1/C(=C\c2ccc(O)c(O)c2)SC(=S)N1Cc1ccccc1	i	i	i	i	29.5	i	i	i
Cc1ccccc1OCC(=O)N1CCCc2ccccc21	i	i	i	i	i	i	nt	nt
COc1ccc(Cl)cc1NC(=O)Nc1cnccn1	i	i	i	i	41	i	i	i
O=C(NCc1ccccc1)C1CCN(S(=O)(=O)c2cc([N+](=O)[O-])ccc2Cl)CC1	i	i	i	i	i	i	nt	nt
COc1ccc(S(=O)(=O)Nc2cccc3c2O[C@H](CN(C)S(=O)(=O)c2ccc(F)cc2)[C@H](C)CN([C@H](C)CO)C3=O)cc1	i	i	i	i	39.0	i	i	i
Cc1nonc1CN(C)C(=O)c1cc(COc2ccc(F)cc2Cl)on1	i	i	i	i	41.2	i	i	i
Cc1ccc(NC(=O)c2ncn(CCCN3CCN(Cc4cccc5ccccc45)CC3)n2)cc1C	i	i	i	i	i	i	nt	nt
O=C(NCc1ccccc1)c1cccc(NC(=O)C2CCCC2)c1	i	i	i	i	i	i	nt	nt
COc1ccc(NC(=O)c2ccco2)cc1NC(=O)c1ccccc1[N+](=O)[O-]	i	i	i	55	i	i	nt	nt	Arr-AP2 CP1=i;GST GSH counter=i
Cc1[nH][nH]c(=O)c1C(c1c(C)[nH][nH]c1=O)c1cn(Cc2ccc(Cl)c(Cl)c2)c2ccccc12	i	i	i	i	i	i	nt	nt
Cc1cc(C)c(S(=O)(=O)NCc2ccc3c(c2)OCO3)cc1C	i	i	i	i	i	i	nt	nt
SMILES	MOR-DOR inv ag-1	OPRM1-OPRD1 ag	DAGLB inhibitor	Arrestin-AP2 inh	HTR5A inv ctr	HTR5A ag ctr	MOR-DOR inv ag-2	HTR5A inv conf	others
CCOc1cc(C(c2c(C)[nH][nH]c2=O)c2c(C)[nH][nH]c2=O)cc([N+](=O)[O-])c1O	i	i	i	i	29	i	42	i
CC(/C=N/Nc1nc2ccccc2[nH]1)=C\c1ccccc1	i	i	i	107	i	i	nt	nt	Arr-AP2 CP1=i;GST GSH counter=i
O=C(NCCCN1CCOCC1)c1cccc(S(=O)(=O)N2CCc3ccccc32)c1	nt	nt	i	nt	nt	nt	nt	nt
N#C/C(=C\c1ccccc1)C(=O)NNS(=O)(=O)c1ccc(Br)cc1	i	i	i	i	i	i	nt	nt
CC[C@H](C)[C@H]1CNC(=S)N1CC1CCN(CCC(C)C)CC1	nt	nt	i	nt	nt	nt	nt	nt
COc1cc(/C=C2\SC(=S)N(NC(=O)c3ccccc3OC)C2=O)ccc1O	i	i	i	i	32.8	i	i	i
COc1ccc(Cl)cc1C(=O)NNC(=O)CSc1nnc2ccccn12	i	i	i	i	27	i	i	i
Cc1ccc(O)c(NC(=S)NC(=O)c2ccccc2Cl)c1	i	i	i	i	21	i	i	i
Cc1ccc(OCc2cc(C(=O)N3CCN(C)C[C@@H]3c3ccccc3)no2)cc1C	i	i	i	i	i	i	nt	nt
COC(=O)CC1(CC(N)=O)SCCS1	i	i	i	i	i	i	nt	nt
O=Cc1ccc2c(c1)OCCOCCOCCOCCO2	nt	nt	i	nt	nt	nt	nt	nt
Cc1ccsc1/C=C/c1ccc2cccc(O)c2n1	i	i	i	i	32	i	i	i
CC(=O)N1C2CCCCC2S[C@H]2CCCCC21 (stereo partly specified)	i	i	i	i	33.7	i	i	i
Oc1cccc2ccc(/C=C/c3ccccc3Br)nc12	i	i	i	i	62	i	i	51
CCN(CC)S(=O)(=O)c1ccc(N2CCOCC2)c(NC(=O)c2nn(C(C)C)c(=O)c3ccccc23)c1	nt	nt	i	nt	nt	nt	nt	nt
CCc1c(C)sc(NC(=O)C2CC(c3c(F)cccc3Cl)=NO2)c1C#N (stereo unspecified)	i	i	i	i	33.0	i	i	i
O=C(COc1coc(CN2CCc3ccccc3C2)cc1=O)Nc1ccc(F)cc1F	i	i	i	i	63.1	i	i	i
CC1CC(C)CN(c2ncc3c(n2)CC(c2ccc(Cl)cc2)CC3=O)C1 (stereo unspecified)	i	i	i	i	31.5	i	i	i
Cc1cc(CN(Nc2ccccc2)c2ccccc2)cc(C)n1	nt	nt	i	nt	nt	nt	nt	nt
COc1ccc(-n2c(N)c(C(=O)NCC3CCCO3)sc2=S)cc1 (stereo unspecified)	i	i	i	nt	i	i	nt	nt
FC(F)(F)c1nc2nccnc2[nH]1	nt	nt	i	nt	nt	nt	nt	nt
CC(Oc1ccc(F)cc1)C(=O)Nc1ccc2ccccc2c1 (stereo unspecified)	i	i	i	i	i	i	nt	nt
COc1ccc(N(CC(=O)NC2CC3CCC2C3)S(=O)(=O)c2ccc(C)cc2)cc1Cl (stereo unspecified)	nt	nt	i	nt	nt	nt	nt	nt
CN(C)CCCN(C(=O)c1ccc(S(=O)(=O)N(C)C)cc1)c1nc2ccc(F)cc2s1	i	i	i	i	i	i	nt	nt

Screening results (PubChem)
